In one data set the target is Mu-type opioid receptor (Rattus norvegicus, UniProt P33535). Nature of the data set: Displacement of [3H]DAMGO from rat cortex mu opioid receptor after 30 mins by liquid scintillation counting analysis. In outline: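 Rat cortex membranes prepared in 50 mM Tris pH 7.4, spun 16,500 rpm for 10 min, and incubated 30 min at 37 °C. Competition against [³H]DAMGO. Assay ended by filtration on BSA-soaked GF/B filters. Ki values are means of two experiments.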
(Displacement assays read how much labelled ligand stays bound in the presence of the test substance.)

Data set [1] is described as follows: Half life in rat brain homogenate at 10 uM. The class given is ADME, tissue-based. In outline:
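Peptide at a final 10 µM in rat brain homogenate (protein 21.2 mg/mL), incubated at 37 °C. Aliquots quenched in acetonitrile with internal standard in triplicate, centrifuged, and analysed by LC-MS/MS in MRM mode. Half-life from pseudo-first-order loss of the analyte/internal-standard ratio; mean of at least three experiments ± SEM.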

The target in data set [2] is Delta-type opioid receptor (Rattus norvegicus, UniProt P33533). Description: Displacement of [3H]DPDPE from rat cortex delta opioid receptor after 2.5 hrs by liquid scintillation counting analysis.
The species named for a further data set is Rattus norvegicus. Nature of the data set: Selectivity ratio of Ki for rat cortex mu opioid receptor to Ki for rat cortex delta opioid receptor. In a few lines: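 Ki ratio (MOR/DOR), from Ki values that are means of two experiments. MOR: rat cortex homogenized in 50 mM Tris pH 7.4, spun, preincubated 30 min at 37 °C, spun again, then resuspended with bovine serum; displacement of [3H]DAMGO. DOR: 2 nM [3H]DPDPE; 2.5 h at 25 °C; unlabeled DPDPE as competitor. Filtration on GF/B.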

A short description of data set [3]: Selectivity ratio of Ki for guinea pig cortex/cerebella kappa opioid receptor to Ki for rat cortex delta opioid receptor. In a few lines:
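Ki ratio (KOR/DOR), from Ki values that are means of two experiments. KOR: guinea pig cortex and cerebellum membranes in 50 mM Tris pH 7.4 with 10 mM MgCl2; 2 nM [3H]U69,593; 2 h at 25 °C; unlabeled U50,488 defines the curve and nonspecific binding. Filtration on GF/B.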

The target of data set [4] is Mu-type opioid receptor (Homo sapiens) (UniProt P35372). Description: Agonist activity at mu opioid receptor (unknown origin) expressed in HEK293 cells assessed as change in cell morphology at 3.3 uM measured over 30 mins by label free binding assay relative to DAMGO. The class given is cell-based. In outline:
(§1)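 Label-free biosensor (BIND) measuring cell spreading as increase in peak wavelength value. MOR in HEK293 cells, DOR in CHO cells, seeded 2 × 10⁴/well on fibronectin/collagen/albumin-coated plates and incubated overnight. Assay buffer was HBSS with 0.5–1% DMSO, equilibrated 30 min at room temperature before a baseline read. Compound added to a final 3.3 µM and read over 30 min. Response given as % of DAMGO 300 nM (MOR, n = 2) or DPDPE 10 nM (DOR, n = 4).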

The target of data set [5] is T1, Delta-type opioid receptor (Homo sapiens, UniProt P41143). Nature of the data set: Agonist activity at delta opioid receptor (unknown origin) expressed in CHO cells assessed as change in cell morphology at 3.3 uM measured over 30 mins by label free binding assay relative to DPDPE. The data set is classed as cell-based. In a few lines: as §1
Data set [6] has as its target T1, Delta-type opioid receptor. Description: Agonist activity at delta opioid receptor (unknown origin) expressed in CHO cells assessed as inhibition of forskolin-induced cAMP production at 500 nM after 30 mins by europium cryptate/d2 dye-based FRET analysis relative to DPDPE. The data set is classed as functional, cell-based. In outline:
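DOR-expressing CHO cells, 20,000/well, exposed to test compound at 500 nM with 4 µM forskolin in PBS containing 1 mM IBMX for 30 min at room temperature. Cells then lysed with Europium cryptate and d2 acceptor reagents for 1 h, and cAMP read by FRET. Expressed as % of the 500 nM DPDPE response, n = 4.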

The source of these data is ChEMBL document CHEMBL3407426, “Synthesis and biological evaluations of novel endomorphin analogues containing α-hydroxy-β-phenylalanine (AHPBA) displaying mixed μ/δ opioid receptor agonist and δ opioid receptor antagonist activities” (Eur J Med Chem, 2015).

pKi: −log10 of the molar value. Where a SMILES comes first, the peptide text is derived from it. [ ]: non-standard residue; d: D form. ξ: configuration not given here. Dmt = Cc1cc(O)cc(C)c1C[C@H](N)C(=O)O; ξTiq(1-COOH) = O=C(O)C1NCCc2ccccc21; β3hF = N[C@H](CC(=O)O)Cc1ccccc1

As usually defined, the pKi is −log10 of the Ki, conventionally taken in molar units. High values mean a small Ki, low ones a large Ki. A word on the half-life: it is the time in which the quantity being followed falls by half. Higher therefore signals slow loss. As usually defined, the inhibition is the drop in the measured response relative to a control, in per cent.

Delta-type opioid receptor (Rattus norvegicus, UniProt P33533), sequence (P33533 whole entry): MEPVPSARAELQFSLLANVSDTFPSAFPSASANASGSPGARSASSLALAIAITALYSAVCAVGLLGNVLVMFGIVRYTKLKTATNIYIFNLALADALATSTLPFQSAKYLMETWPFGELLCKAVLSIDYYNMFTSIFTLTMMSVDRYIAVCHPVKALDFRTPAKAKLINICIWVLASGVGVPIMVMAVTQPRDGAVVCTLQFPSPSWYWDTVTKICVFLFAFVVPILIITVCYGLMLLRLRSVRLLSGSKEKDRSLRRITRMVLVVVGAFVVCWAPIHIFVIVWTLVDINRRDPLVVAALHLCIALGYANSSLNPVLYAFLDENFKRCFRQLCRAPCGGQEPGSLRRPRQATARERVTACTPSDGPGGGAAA
T1 sequence (P41143 whole entry): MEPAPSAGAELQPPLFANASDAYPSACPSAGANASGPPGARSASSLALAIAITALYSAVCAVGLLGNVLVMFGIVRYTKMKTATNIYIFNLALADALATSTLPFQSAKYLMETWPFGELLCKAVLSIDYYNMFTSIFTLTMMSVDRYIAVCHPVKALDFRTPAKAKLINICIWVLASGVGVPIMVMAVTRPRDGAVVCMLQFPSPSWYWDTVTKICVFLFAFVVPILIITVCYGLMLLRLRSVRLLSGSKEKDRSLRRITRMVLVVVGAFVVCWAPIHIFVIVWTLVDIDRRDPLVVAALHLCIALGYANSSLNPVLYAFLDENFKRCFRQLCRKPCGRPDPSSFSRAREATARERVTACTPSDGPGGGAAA
Mu-type opioid receptor (Homo sapiens), sequence (P35372 whole entry): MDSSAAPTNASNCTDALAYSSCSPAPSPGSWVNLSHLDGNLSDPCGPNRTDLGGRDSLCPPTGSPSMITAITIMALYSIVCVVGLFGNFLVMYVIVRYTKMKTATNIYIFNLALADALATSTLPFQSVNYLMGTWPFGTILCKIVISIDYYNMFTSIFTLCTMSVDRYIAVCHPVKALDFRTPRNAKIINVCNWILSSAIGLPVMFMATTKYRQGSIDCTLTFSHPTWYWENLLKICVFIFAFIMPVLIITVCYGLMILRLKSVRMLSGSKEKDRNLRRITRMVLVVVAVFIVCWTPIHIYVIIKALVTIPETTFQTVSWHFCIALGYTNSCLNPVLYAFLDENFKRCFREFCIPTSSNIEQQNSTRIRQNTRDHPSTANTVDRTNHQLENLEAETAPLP
Mu-type opioid receptor, sequence (P33535 whole entry): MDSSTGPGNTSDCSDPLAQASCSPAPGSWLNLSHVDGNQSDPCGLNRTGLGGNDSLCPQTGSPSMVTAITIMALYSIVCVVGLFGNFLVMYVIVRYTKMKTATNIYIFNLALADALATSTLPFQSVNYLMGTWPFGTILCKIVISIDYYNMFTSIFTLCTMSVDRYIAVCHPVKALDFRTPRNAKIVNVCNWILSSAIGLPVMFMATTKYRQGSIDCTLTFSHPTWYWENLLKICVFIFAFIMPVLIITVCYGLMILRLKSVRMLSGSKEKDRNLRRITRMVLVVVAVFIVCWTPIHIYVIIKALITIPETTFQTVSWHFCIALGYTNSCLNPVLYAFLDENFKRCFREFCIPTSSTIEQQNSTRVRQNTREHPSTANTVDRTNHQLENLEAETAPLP

`NC(=O)[C@H](Cc1ccccc1)NC(=O)[C@H](O)[C@H](Cc1ccccc1)NC(=O)[C@@H]1CCCN1C(=O)[C@@H](N)Cc1ccc(O)cc1`: the negative-log Ki (pKi) was 8.05 at Mu-type opioid receptor and 5.48 in data set [2]. In addition, the half-life at 10 µM in data set [1] is 6.52 min.
Turning to `NC(=O)[C@H](Cc1ccccc1)NC(=O)[C@H](O)[C@@H](Cc1ccccc1)NC(=O)[C@@H]1CCCN1C(=O)[C@@H](N)Cc1ccc(O)cc1`, the values for the pKi (on Mu-type opioid receptor; in data set [2]) were 5.68 and 5.91, respectively.
On to `Cc1cc(O)cc(C)c1C[C@H](N)C(=O)N1CCc2ccccc2C1C(=O)N[C@@H](Cc1ccccc1)C(=O)N[C@H](CC(N)=O)Cc1ccccc1` (stereo partly drawn) (H-[Dmt][ξTiq(1-COOH)]F[β3hF]-NH2), for which the results for the pKi (on Mu-type opioid receptor; in data set [2]) were 7.82 and 9.00, respectively. The compound also gave a half-life at 10 µM in data set [1] of 28.9 min. Besides, the Ratio Ki in the data set listed under Rattus norvegicus was 15; in data set [3] it was 30.
Regarding `Cc1cc(O)cc(C)c1C[C@H](N)C(=O)N1CCc2ccccc2C1C(=O)N[C@@H](Cc1c[nH]c2ccccc12)C(=O)N[C@H](CC(N)=O)Cc1ccccc1` (stereo partly drawn) (H-[Dmt][ξTiq(1-COOH)]W[β3hF]-NH2), the values for the pKi (on Mu-type opioid receptor; in data set [2]) were 7.85 and 9.00, respectively. In data set [1], this compound yielded a half-life at 10 µM above 120 min.
For `Cc1cc(O)cc(C)c1C[C@H](N)C(=O)N1CCc2ccccc2C1C(=O)N[C@@H](Cc1c[nH]c2ccccc12)C(=O)N[C@@H](Cc1ccccc1)[C@H](O)C(N)=O` (stereo not given in full), the Activity in data set [4] amounted to 50%; in data set [5], 45%. Moreover, the pKi is 8.52 on Mu-type opioid receptor and 9.10 in data set [2]. In data set [1], the half-life at 10 µM was above 120 min. For the same compound, the inhibition in data set [6] was found to be 104%.
On to `NC(=O)[C@H](Cc1ccccc1)NC(=O)[C@@H](O)[C@H](Cc1ccccc1)NC(=O)[C@@H]1CCCN1C(=O)[C@@H](N)Cc1ccc(O)cc1`, for which the pKi on Mu-type opioid receptor is 6.30; in data set [2], 5.75.
For the compound `NC(=O)[C@@H](O)[C@@H](Cc1ccccc1)NC(=O)[C@H](Cc1ccccc1)NC(=O)[C@@H]1CCCN1C(=O)[C@@H](N)Cc1ccc(O)cc1`, at Mu-type opioid receptor, the pKi is 6.49.
For `NC(=O)[C@H](Cc1ccccc1)NC(=O)[C@H](Cc1ccccc1)NC(=O)[C@@H]1CCCN1C(=O)[C@@H](N)Cc1ccc(O)cc1` [ENDOMORPHIN 2], the Activity in data set [4] came out at 98%; in data set [5] it was 52%. The half-life at 10 µM in data set [1] worked out at 0.75 min.
As to `Cc1cc(O)cc(C)c1C[C@H](N)C(=O)N1CCc2ccccc2C1C(=O)N[C@H](CC(=O)N[C@@H](Cc1ccccc1)C(N)=O)Cc1ccccc1` (stereo partly drawn) (H-[Dmt][ξTiq(1-COOH)][β3hF]F-NH2), the pKi was 8.22 on Mu-type opioid receptor and 9.00 in data set [2]. In addition, the half-life at 10 µM in data set [1] was above 120 min. Further, the Ratio Ki in the data set filed under Rattus norvegicus was 6.
Turning to `Cc1cc(O)cc(C)c1C[C@H](N)C(=O)N1CCc2ccccc2C1C(=O)N[C@@H](Cc1ccccc1)C(=O)N[C@@H](Cc1ccccc1)[C@@H](O)C(N)=O` (stereo not given in full), the Activity was 52% in data set [4] and 22% in data set [5]. The negative logarithm of the Ki (pKi) at Mu-type opioid receptor was 7.82; in data set [2], 9.30. Moreover, the half-life at 10 µM in data set [1] turned out to be 82.6 min.
With `N=C(N)NCCC[C@H](NC(=O)[C@H](O)[C@H](Cc1ccccc1)NC(=O)[C@@H]1CCCN1C(=O)[C@@H](N)Cc1ccc(O)cc1)C(N)=O`, the negative-log Ki (pKi) at Mu-type opioid receptor is 7.07; in data set [2] it was 6.32.
Turning to `NC(=O)C[C@H](Cc1ccccc1)NC(=O)[C@H](Cc1ccccc1)NC(=O)[C@@H]1CCCN1C(=O)[C@@H](N)Cc1ccc(O)cc1`, the pKi at Mu-type opioid receptor was 7.64; in data set [2], 5.60.
Turning to `NC(=O)C[C@H](Cc1ccccc1)NC(=O)[C@H](Cc1c[nH]c2ccccc12)NC(=O)[C@@H]1CCCN1C(=O)[C@@H](N)Cc1ccc(O)cc1`, the pKi is 8.00 on Mu-type opioid receptor and 5.39 in data set [2]. Further, the half-life at 10 µM in data set [1] was 4.57 min.
At Mu-type opioid receptor, `NC(=O)[C@H](O)[C@H](Cc1ccccc1)NC(=O)[C@H](Cc1ccccc1)NC(=O)[C@@H]1CCCN1C(=O)[C@@H](N)Cc1ccc(O)cc1` gave a pKi of 7.48.
In the case of `NC(=O)[C@H](Cc1ccccc1)NC(=O)[C@@H](O)[C@@H](Cc1ccccc1)NC(=O)[C@@H]1CCCN1C(=O)[C@@H](N)Cc1ccc(O)cc1`, the pKi at Mu-type opioid receptor is 6.69; in data set [2] it was 6.23.
On the same counts, the results for `NC(=O)[C@@H](O)[C@@H](Cc1ccccc1)NC(=O)[C@H](Cc1c[nH]c2ccccc12)NC(=O)[C@@H]1CCCN1C(=O)[C@@H](N)Cc1ccc(O)cc1` are 6.75 and 6.54.
Take `Cc1cc(O)cc(C)c1C[C@H](N)C(=O)N1CCc2ccccc2C1C(=O)N[C@@H](Cc1c[nH]c2ccccc12)C(=O)N[C@@H](Cc1ccccc1)C(N)=O` (stereo not given in full) (H-[Dmt][ξTiq(1-COOH)]WF-NH2): the values for the Activity in data set [4] and in data set [5] were 43% and 26%, respectively. The pKi at Mu-type opioid receptor is 8.30; in data set [2] it was 8.70. Also, the half-life at 10 µM in data set [1] is 32.2 min. For the same compound, the inhibition in data set [6] was determined as 87%.
With `NC(=O)C(Cc1ccc(F)cc1)NC(=O)[C@H](O)[C@H](Cc1ccccc1)NC(=O)[C@@H]1CCCN1C(=O)[C@@H](N)Cc1ccc(O)cc1` (stereo not given in full), the pKi on Mu-type opioid receptor is 6.68; in data set [2], 6.08.
Take `NC(=O)[C@H](Cc1ccccc1)NC(=O)[C@H](Cc1c[nH]c2ccccc12)NC(=O)[C@@H]1CCCN1C(=O)[C@@H](N)Cc1ccc(O)cc1`: the Activity in data set [5] stood at 49%.
Take `NC(=O)[C@H](O)[C@H](Cc1ccccc1)NC(=O)[C@H](Cc1c[nH]c2ccccc12)NC(=O)[C@@H]1CCCN1C(=O)[C@@H](N)Cc1ccc(O)cc1`: the negative-log Ki (pKi) was 7.60 on Mu-type opioid receptor and 6.34 in data set [2].
The like results for `NC(=O)[C@H](O)[C@@H](Cc1ccccc1)NC(=O)[C@H](Cc1c[nH]c2ccccc12)NC(=O)[C@@H]1CCCN1C(=O)[C@@H](N)Cc1ccc(O)cc1` were, in that order, 6.61 and 6.36.
Compound `NC(=O)[C@H](O)[C@@H](Cc1ccccc1)NC(=O)[C@H](Cc1ccccc1)NC(=O)[C@@H]1CCCN1C(=O)[C@@H](N)Cc1ccc(O)cc1` showed a pKi on Mu-type opioid receptor of 6.35.
Consider `NC(=O)[C@@H](O)[C@H](Cc1ccccc1)NC(=O)[C@H](Cc1c[nH]c2ccccc12)NC(=O)[C@@H]1CCCN1C(=O)[C@@H](N)Cc1ccc(O)cc1`, for which the pKi on Mu-type opioid receptor is 8.00; in data set [2], 6.29. The same compound displayed a half-life at 10 µM in data set [1] of 3.57 min.
Turning to `Cc1cc(O)cc(C)c1C[C@H](N)C(=O)N1CCc2ccccc2C1C(=O)N[C@@H](Cc1ccccc1)C(=O)N[C@@H](Cc1ccccc1)[C@H](O)C(N)=O` (stereo not given in full), the figures for the Activity in data set [4] and in data set [5] were 51% and 82%, respectively. Moreover, the figures for the pKi (on Mu-type opioid receptor; in data set [2]) were 7.92 and 9.00, respectively. Also, the half-life at 10 µM in data set [1] was 49 min.
For `NC(=O)[C@H](Cc1ccccc1)NC(=O)C[C@H](Cc1ccccc1)NC(=O)[C@@H]1CCCN1C(=O)[C@@H](N)Cc1ccc(O)cc1`, the negative logarithm of the Ki (pKi) at Mu-type opioid receptor is 7.62; in data set [2] it was 6.41.
`NC(=O)[C@@H](O)[C@H](Cc1ccccc1)NC(=O)[C@H](Cc1ccccc1)NC(=O)[C@@H]1CCCN1C(=O)[C@@H](N)Cc1ccc(O)cc1` had a negative-log Ki (pKi) at Mu-type opioid receptor of 7.77. The compound also returned a half-life at 10 µM in data set [1] of 2.3 min.
For `NC(=O)C(Cc1ccc2ccccc2c1)NC(=O)[C@H](O)[C@H](Cc1ccccc1)NC(=O)[C@@H]1CCCN1C(=O)[C@@H](N)Cc1ccc(O)cc1` (stereo not given in full), the pKi at Mu-type opioid receptor was 7.41; in data set [2], 6.12.
Take `NC(=O)[C@H](Cc1c[nH]c2ccccc12)NC(=O)[C@H](O)[C@H](Cc1ccccc1)NC(=O)[C@@H]1CCCN1C(=O)[C@@H](N)Cc1ccc(O)cc1`: the pKi on Mu-type opioid receptor was 7.89.
